Experimental data of several laboratories.
Each line is one published result; the experiments were not run side by side.
Cell line: MCF7
Read-out: cell growth or viability

Clc1ccc(Cn2nc(-c3nc(-c4ccccc4)no3)c3ccccc32)c(Cl)c1 — IC50 (48 h): 66.5 µM
COc1cccc2c1C(=O)c1c(O)c3c(c(O)c1C2=O)C[C@@](O)(C(=O)CO)C[C@@H]3O[C@H]1C[C@H](N)[C@H](O)[C@H](C)O1 — IC50 (MTT; 48 h): 0.5 µM
NS(=O)(=O)c1ccc(-n2nc(-c3nnc(CCl)o3)cc2-c2ccccc2)cc1 — IC50 (fluorescence; 48 h): 31.4 µM
O=C1CS/C(=N\c2ccc(F)cc2O)N1c1nnc(-c2ccc(C(F)(F)F)cc2/N=C2\SCC(=O)N2c2ccc(F)cc2O)s1 — IC50 (MTT): 18.1 µM
CCCNC(=S)N/N=C/c1cccc2cc3ccccc3nc12 — IC50 (MTT; 48 h): 48.1 µM
C#CCn1c(C2CC(c3ccc(F)cc3)=NN2C(C)=O)nc2ccccc21 (centres unmarked) — IC50 (LDH; 48 h): 2.97 µM
C/C(=N\C(=O)/N=C(\C)c1c(O)c2ccccc2oc1=O)c1c(O)c2ccccc2oc1=O — IC50 (MTT; 48 h): 14.6 µM
O=C1CS/C(=N\c2ccccc2O)N1c1nnc(-c2ccc(C(F)(F)F)cc2/N=C2\SCC(=O)N2c2ccccc2O)s1 — IC50 (MTT): 32.4 µM
CN(C)C(=S)[N-]N=C(c1ccccn1)c1ccccn1.[O]=[V+]=[O] — IC50 (MTT): 0.89 µM
O=C(O)c1nn(Cc2ccc(Cl)cc2Cl)c2ccccc12 — IC50 (48 h): 113 µM
CN(C)C(=O)Nc1nc2c(Cl)cc(Cl)cc2c(=O)n1-c1ccccc1 — IC50 (MTT; 48 h): > 200 µM
CCOC(=O)C(=CNc1ccc(Oc2ccccc2)cc1)C(=O)OCC — IC50 (MTT; 48 h): 115 µM
O=C1Nc2ccccc2C1=Nc1ccc(Cl)cc1 — IC50 (MTT; 48 h): 72.3 µM
COc1ccc(N(Cc2csc(-c3ccc(C)cc3)n2)C(=O)CCCCCC(=O)NO)cc1 — IC50 (MTT; 72 h): 3.31 µM
O=S(=O)([O-])c1ccc(O)c(C=NNC(=S)Nc2cccc3ccccc23)c1.[Na+] — IC50 (MTT; 48 h): > 800 µg/mL
O=C1CS/C(=N\c2cc(C(F)(F)F)ccc2-c2nnc(N3C(=O)CS/C3=N\c3ccc(-c4ccccc4)cc3)s2)N1c1ccc(-c2ccccc2)cc1 — IC50 (MTT): 90.1 µM
C[C@H]1[C@H](C)CC[C@]2(C)CC[C@]3(C)C(=CC(=O)[C@@H]4[C@@]5(C)CC[C@@H](O)[C@](C)(C(=O)NCc6cn(-c7ccc(F)cc7)nn6)[C@@H]5CC[C@]43C)[C@H]12 — IC50 (MTT; 24 h): 76.4 µM
C=CCN1C(=O)C(=Nc2cccc(C)c2)c2ccccc21 — IC50 (MTT; 48 h): > 100 µM
CN1CCC(NC2CCc3[nH]c4c(C(N)=O)ccc(-c5ccccc5Cl)c4c3C2)CC1 (centres unmarked) — IC50: 0.0164 µM
NS(=O)(=O)c1ccc(-n2nc(C(=O)NN=Cc3ccc(O)cc3)cc2-c2ccccc2)cc1 — IC50 (fluorescence; 48 h): 16.9 µM
NNc1nc2ccc(Br)cc2c(=O)n1-c1ccccc1 — IC50 (MTT; 48 h): 46.4 µM
CC(=O)OC[C@H]1O[C@@H](n2cc(Cn3c(C(=O)/C=C/c4ccc(F)cc4)nc4ccccc43)nn2)[C@H](OC(C)=O)[C@@H](OC(C)=O)[C@H]1OC(C)=O — IC50 (LDH; 48 h): 2.48 µM
O=[N+]([O-])c1cc(I)c(O)c(C=NNc2ccccc2)c1 — IC50 (MTT; 24 h): 7.76 µM
C[C@H]1[C@H](C)CC[C@]2(C)CC[C@]3(C)C(=CC(=O)[C@@H]4[C@@]5(C)CC[C@@H](O)[C@](C)(C(=O)NCc6cn(-c7ccc(Cl)cc7)nn6)[C@@H]5CC[C@]43C)[C@H]12 — IC50 (MTT; 24 h): 134 µM
O=C(C=Cc1cccs1)c1ccc(OCCCOc2ccc(C(=O)C=Cc3cccs3)cc2)cc1 — IC50 (MTT; 48 h): 4.05 µM
CC(=O)OC[C@H]1O[C@@H](n2cc(Cn3c(C(C)=O)nc4ccccc43)nn2)[C@H](OC(C)=O)[C@@H](OC(C)=O)[C@H]1OC(C)=O — IC50 (LDH; 48 h): 3.79 µM
C[C@H]1[C@H](C)CC[C@]2(C)CC[C@]3(C)C(=CC(=O)[C@@H]4[C@@]5(C)CC[C@@H](O)[C@](C)(C(=O)NCc6cn(-c7ccccc7)nn6)[C@@H]5CC[C@]43C)[C@H]12 — IC50 (MTT; 24 h): 124 µM
O=C1Nc2ccccc2C1=Nc1ccccc1Br — IC50 (MTT; 48 h): > 100 µM
O=C(NO)Nc1nc2c(Cl)cc(Cl)cc2c(=O)n1-c1ccccc1 — IC50 (MTT; 48 h): > 200 µM
COc1ccccc1/C=N/N=C1\C(=O)Nc2ccccc21 — IC50 (MTT; 48 h): 22.1 µg/mL
Cc1cccc(N=C2C(=O)N(Cc3ccc(Br)cc3)c3ccccc32)c1 — IC50 (MTT; 48 h): 9.69 µM
CC(=NNC(=O)c1cc(-c2ccccc2)n(-c2ccc(S(N)(=O)=O)cc2)n1)c1ccc(C)cc1 — IC50 (fluorescence; 48 h): 18.5 µM
C(=N\Nc1cc(N/N=C/c2cccc3cccnc23)nc(-c2ccccc2)n1)/c1cccc2cccnc12 — IC50 (MTT; 48 h): 10.4 µM
O=[N+]([O-])c1ccc(O)c(C=NNc2ccc(Br)cc2)c1 — IC50 (MTT; 24 h): 8.67 µM
CN(C)c1cccc(Nc2nc(-c3ccncc3)nc3c2CNCC3)c1 — IC50 (MTT): 46.4 µM
C/C(=N\c1nc(N)nc(/N=C(\C)c2c(O)c3ccccc3oc2=O)n1)c1c(O)c2ccccc2oc1=O — IC50 (MTT; 48 h): 6.68 µM
O=C(O)c1c[nH]c2ccc(Oc3ccccc3)cc2c1=O — IC50 (MTT): ≥ 200 µM
O=C1Nc2ccccc2C1=Nc1cccc(Cl)c1 — IC50 (MTT; 48 h): > 100 µM
O=C1/C(=C/c2ccc3ccccc3c2O)NC(=S)N1c1ccccc1 — IC50 (MTT): 8.1 µg/mL
COc1cc([C@@H]2c3cc4c(cc3[C@@H](O[C@@H]3O[C@@H]5CO[C@@H](C)O[C@H]5[C@H](O)[C@H]3O)[C@H]3COC(=O)[C@H]23)OCO4)cc(OC)c1O — IC50 (MTT; 48 h): 10.9 µM
COc1cc(C=O)ccc1OC1=C(Cl)C(=O)c2ccccc2C1=O — IC50 (MTT; 24 h): 41.5 µg/mL
O=C1C(=Nc2ccc(Cl)cc2Br)c2ccccc2N1Cc1ccc(Br)cc1 — IC50 (MTT; 48 h): 2.54 µM
CCOC(=O)c1c(C)nc2ccc(-c3ccc(F)cc3F)cc2c1O — IC50 (MTT; 48 h): 27 µM
CCc1ccc(N=C2C(=O)N(Cc3ccccc3)c3ccccc32)cc1 — IC50 (MTT; 48 h): 10.5 µM
C/C(=N\CCNCC/N=C(\C)c1c(O)c2ccccc2oc1=O)c1c(O)c2ccccc2oc1=O — IC50 (MTT; 48 h): 11 µM
Cc1cccc(N=C2C(=O)N(Cc3cccc(Cl)c3)c3ccccc32)c1 — IC50 (MTT; 48 h): 2.12 µM
Cc1cccc([N+](=O)[O-])c1N=C1SCC(=O)N1c1nnc(-c2ccc(C(F)(F)F)cc2N=C2SCC(=O)N2c2c(C)cccc2[N+](=O)[O-])s1 — IC50 (MTT): 53.2 µM
O=[N+]([O-])c1cc(I)c(O)c(C=NNc2ccc(C(F)(F)F)cc2)c1 — IC50 (MTT; 24 h): 8.56 µM
O=C1C(Cl)=C(n2cncn2)C(=O)c2ccccc21 — IC50 (MTT; 24 h): 26.8 µg/mL
Fc1ccc2c(-c3nnc(Cc4ccccc4)[nH]3)nn(Cc3ccc(Cl)cc3Cl)c2c1 — IC50 (48 h): 192 µM
C(=N\Nc1cc(N/N=C/c2ccc3ccccc3n2)nc(-c2ccccc2)n1)/c1ccc2ccccc2n1 — IC50 (MTT; 48 h): 7.05 µM
c1ccc(Cn2nc(-c3ncc(-c4ccccc4)s3)c3ccccc32)cc1 — IC50 (48 h): 73.8 µM
Cc1nc2ccc(-c3ccc(F)cc3)cc2c(O)c1C(=O)O — IC50 (MTT; 48 h): ≥ 100 µM
